# Screens deposited in PubChem BioAssay by several laboratories.
# Rpn11 block: Rpn11 (human) deubiquitinase inhibition; AID 588493; actives 0.59% (n = 360,000); O00487; human 26S proteasome, Ub4-pepOG fluorescence polarization; 20S core pre-blocked with epoxomicin; calls only at 20 µM;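 active = inhibition at 20 µM, scaled to each plate's controls, above about 33%, limit read from the data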
# TPT1 inh: inhibitors of Candida albicans tRNA 2'-phosphotransferase TPT1; actives 0.81% (n = 300,000); recombinant caTPT1, FP RNA substrate dephosphorylation; AID 1962; inhibition, % at 5 µM;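 active = inhibition above the mean of all tested compounds plus 3 SD, set per screening campaign, cut at about 24% in these data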;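 also: plate controls were DMSO alone for no effect and ferristatin control at 100 nM for full effect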
# IDE act: activators of human insulin-degrading enzyme in cells; P14735; HEK cells, FAbeta-B cleavage, fluorescence polarization; 0% vehicle, 100% cell-free pure enzyme wells; activation, % at 5.96 µM; actives 0.073% (n = 340,000); AID 493087;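 active = activation above the mean of all tested compounds plus 3 SD, set per screening campaign, cut at about 17% in these data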
# CSN deneddyl inh: inhibitors of human CSN-mediated cullin deneddylation | Q92905 | Purified CSN, SCF-Nedd8-OG deneddylation, fluorescence polarization | inhibition, % at 12.5 µM | actives 0.38% (n = 360,000);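 active = pattern-corrected inhibition above about 35%, with an unprinted fluorescence ratio check between 0.5 and 1.5, limit read from the data, passing the limit was not always enough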;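 also: 0% = enzyme with substrate and 100% = substrate without enzyme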
#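 Assay system: purified human Csn5 enzyme expressed in HEK293T cells; Input: 0.24 nM Csn5 enzyme, final concentration; Reagent: 10 nM SCFSkp2-Nedd8OG; Compound dosing: 12.5 µM single point; Times: reaction 90 min, room temperature; Technique: fluorescence polarization readout.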
# IDE inh: cellular human IDE inhibition; P14735; HEK cells, FAbetaB cleavage, fluorescence polarization; inhibition, % at 5.59 µM; actives 0.41% (n = 320,000);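 active = percent inhibition above the average of all tested compounds plus 3 SD, set per screening campaign, cut at about 16% in these data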;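 also: IDE supplied by intact live HEK cells; FP after avidin binding of uncleaved biotin substrate so inhibition keeps polarization high; 0% = DMSO wells and 100% = 60 µM reference IDE inhibitor Ii1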
# HNF4A DNA FP: change in binding of human HNF4 alpha to DNA; P41235; HNF4a-FITC DNA binding, fluorescence polarization, 1 h; activity change, % at 10 µM; actives 0.3% (n = 360,000); AID 1224865; in the data active = activity change above about 30%, passing the limit was not always enough
# Target sequence (P41235 whole entry, looked up): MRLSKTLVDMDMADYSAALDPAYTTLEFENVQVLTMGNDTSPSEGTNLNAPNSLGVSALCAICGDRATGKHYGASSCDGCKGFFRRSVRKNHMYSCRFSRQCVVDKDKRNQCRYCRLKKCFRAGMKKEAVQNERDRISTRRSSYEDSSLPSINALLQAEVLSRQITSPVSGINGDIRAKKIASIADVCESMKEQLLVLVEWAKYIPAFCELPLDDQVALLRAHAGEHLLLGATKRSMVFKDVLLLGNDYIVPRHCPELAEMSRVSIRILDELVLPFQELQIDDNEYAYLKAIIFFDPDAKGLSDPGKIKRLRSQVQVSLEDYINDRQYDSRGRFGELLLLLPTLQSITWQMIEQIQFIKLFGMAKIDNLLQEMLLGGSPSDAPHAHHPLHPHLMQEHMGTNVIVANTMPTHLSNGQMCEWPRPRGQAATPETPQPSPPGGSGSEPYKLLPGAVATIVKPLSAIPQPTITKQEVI
# TPT1 inh confirm: confirmation of Candida albicans TPT1 inhibitors; shares compounds with TPT1 inh; actives 74% (n = 2,400); recombinant caTPT1, fluorescence polarization, RNase T1 coupled; inhibition, % at 5 µM;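 active = inhibition above the primary screen limit, the mean inhibition of all tested compounds plus 3 SD, cut at about 25% in these data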
# RNase T1 inh: blocks Aspergillus oryzae RNase T1, a TPT1 counter-screen. actives 83% (n = 2,400). shares compounds with TPT1 inh. inhibition, % at 5 µM. RNase T1 cleavage, fluorescence polarization, 1536-well;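 active = inhibition above the solvent-only control well mean plus 3 SD, limit set per screening run, cut at about 23% in these data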;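 also: plate controls were DMSO wells with enzyme for no effect and wells without RNase T1 for full effect; inhibitors block cleavage so intact labeled substrate keeps polarization high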
# Target sequence (P00651 whole entry, looked up): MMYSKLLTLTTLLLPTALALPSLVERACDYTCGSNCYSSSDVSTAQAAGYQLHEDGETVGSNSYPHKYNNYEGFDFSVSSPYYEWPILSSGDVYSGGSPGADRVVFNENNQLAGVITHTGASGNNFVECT
# * = called active by the depositor; i = inactive; / = no result shown; + = active, no number. Hits are enriched below; roughly 1.7% of the tested compounds scored in any of these assays.
SMILES,Rpn11 block,TPT1 inh,IDE act,CSN deneddyl inh,IDE inh,HNF4A DNA FP,TPT1 inh confirm,RNase T1 inh
Cc1ccsc1C1NC(=O)c2c(sc3c2CCN(C)C3)N1 (configuration not stated),i,61*,-8,18,12,16,56*,65*
CS(=O)(=O)Oc1ccc(Br)cc1/C=C1/N=C(c2ccco2)OC1=O,i,0,-3,0,1,2,/,/
O=C(O)c1cc(Cl)ccc1-c1ccc(/C=C/c2cc(C(F)(F)F)[nH]c(=O)n2)o1,/,62*,-2,-90,13,76,85*,91*
CCn1c(SCC(=O)N2CCCC(C)C2)nnc1-c1ccco1 (configuration not stated),i,4,1,-2,1,4,/,/
COc1cc(NC(=O)CN2CCC(Cc3ccccc3)CC2)c(C)cc1[N+](=O)[O-],i,-1,2,-2,-5,1,/,/
Cc1ccc2[nH]c(=O)c(CN(CCCO)S(=O)(=O)c3c(C)ccc4nsnc34)cc2c1,i,-1,3,2,1,-1,/,/
CC(C)C[C@H]1CN(CCCC[C@H]2CNC(=O)C(=O)N2CCc2ccccc2)C(=O)C(=O)N1CCc1ccccc1,/,/,/,2,/,4,/,/
CCN1c2ccc(S(=O)(=O)N3CCOCC3)cc2N(Cc2ccc(OC)cc2)C1C (configuration not stated),i,32*,-6,2,2,4,48*,59*
Cc1noc(/C=C/Nc2ccc(F)cc2F)c1[N+](=O)[O-],i,4,2,-10,-2,0,/,/
CC(C)NC(=O)C1CCN(C2CCN(C(=O)/C=C/c3cccs3)CC2)CC1,i,25*,7,-3,11,1,6,15
CC(=O)C1=C(C)NC(SCC(=O)c2ccc(-c3ccccc3)cc2)=C(C#N)C1c1cccnc1 (configuration not stated),/,30*,/,/,4,/,39*,50*
CCN(CC(=O)Nc1ccccc1C(F)(F)F)C(=O)c1ccccc1SCC(=O)N1CCCC1,i,-3,1,-4,8,2,/,/
COc1ccc(/C=N/NC(=O)c2c(-c3ccccc3)noc2C)cc1,i,1,1,2,0,2,/,/
CN(C)c1ccc(/C=N/N(CCC#N)C2=NS(=O)(=O)c3ccccc32)cc1,/,27*,0,28,-2,10,8,17
CS(=O)(=O)N1CC2CCCN2c2cc(C(F)(F)F)ccc21 (configuration not stated),i,28*,2,-2,2,4,10,14
O=C(NCc1ccco1)c1cccc(S(=O)(=O)N2CCN(Cc3ccccc3)CC2)c1,i,-2,0,-2,-1,1,/,/
O=[N+]([O-])c1cccc(/C=N\N=C2c3ccccc3-c3ccccc32)c1O,i,-5,-6,-4,0,-4,/,/
Cc1ccc(OCc2ccc(C(=O)NCC3CCCO3)cc2)cc1C (configuration not stated),i,/,-8,2,5,-1,/,/
Cc1onc(-c2c(Cl)cccc2Cl)c1C(=O)N=C(N)N1CCOCC1,i,0,9,5,5,-2,/,/
O=C(c1cccc2ccccc12)C1CCCN(C(=O)CCc2cnccn2)C1 (configuration not stated),i,-2,1,-3,3,2,/,/
COc1ccccc1C1C([N+](=O)[O-])=CC([N+](=O)[O-])=CN1C (configuration not stated),i,42*,-5,3,1,-1,52*,61*
COc1ccc(/C=C2\SC(=S)N(CCCC(=O)Nc3ccccn3)C2=O)cc1OC,i,32*,-3,-7,2,16,53*,64*
NC(=O)N/N=C/c1ccc(N2CCOCC2)s1,/,81*,2,5,8,71*,123*,130*
COc1ccccc1/C=C1\SC(=S)N(Nc2nc(C)cc(C)n2)C1=O,i,-1,-6,1,3,1,/,/
CCOC(=O)Cc1cc(=O)n(-c2nc3ccccc3s2)[nH]1,i,28*,2,13,5,9,14,24*
SMILES,Rpn11 block,TPT1 inh,IDE act,CSN deneddyl inh,IDE inh,HNF4A DNA FP,TPT1 inh confirm,RNase T1 inh
O=C1C(=Cc2cccs2)C(=O)c2ccccc21,i,-3,6,-9,1,-1,/,/
O=C(NCCCN1CCOCC1)c1cccc(NS(=O)(=O)c2ccc(Br)cc2)c1,i,/,4,-2,-1,1,/,/
Cc1ccc(C2C(C#N)=C(N)SC(N)=C2C#N)c(C)c1,/,152*,-30,-69,10,142,79*,90*
O=c1c2ccccc2nc(-c2ccc(F)cc2)n1NCc1ccccc1O,i,1,-6,4,-6,4,/,/
CCOC(=O)N1CCN(c2cc(=O)n(-c3cccc(C)c3)c(=O)[nH]2)CC1,i,110*,-2,-1,1,2,-3,3
CCOc1ccc(NC(=O)CN2C(=O)NC(C)(c3ccc(OC(F)F)cc3)C2=O)cc1 (configuration not stated),i,-2,0,5,3,-3,/,/
CCC(CC)=N/N=C/c1c(O)n(CC)c2cc(C3=NNC(=O)CC3)ccc12,i,64*,-3,1,-3,11,44*,56*
COc1ccc(OC)c(C2=C/C(=C/c3ccccn3)C(=O)O2)c1,/,80*,-8,32,9,6,84*,90*
CC(C)/C=C/C(=O)N1CCC(N2CCC(C(=O)NCc3ccccn3)CC2)CC1,i,-13,4,-4,6,2,/,/
COC(=O)[C@H]1[C@H]2C[C@@H]3c4[nH]c5cc(OC)ccc5c4CCN3C[C@H]2C[C@@H](OC(=O)c2cc(OC)c(OC)c(OC)c2)[C@@H]1OC,i,41*,3,2,5,11,45*,58*
CC(=C/C(=O)O)/C=C/c1ccc(Cl)o1,i,-7,-5,23,1,-16,/,/
COc1ccc(C(=O)Nc2cc(C(C)=O)c(/C=C/N(C)C)oc2=O)cc1,/,114*,-25,52*,10,117*,125*,130*
CC(=O)N1CCOc2cc(S(=O)(=O)N3CCN(c4ccccc4)CC3)c(Cl)cc21,i,2,5,1,-3,3,/,/
CC1CCCc2sc3ncn(N)c(=N)c3c21 (configuration not stated),i,61*,4,4,4,2,16,22*
CCc1ccc(NC(=O)C2=CC(c3ccc(OC)cc3)=NS(=O)(=O)N2C)cc1,i,-2,-3,1,0,0,/,/
CCOC(=O)N1CCN(C(=S)NC(=O)c2cccc(OC)c2)CC1,i,/,-2,-3,0,-1,/,/
c1ccc(CCC2Cc3ccccc3N2)cc1 (configuration not stated),i,/,5,-5,-2,4,/,/
